For 3 compounds, Kd results are on record in article PMC6431292 (Journal of molecular biology, 2018).

Type in all cases: binding
In assay [1] the target is T1, BLVRB (biliverdin reductase B) (Homo sapiens, UniProt P30043, R78A).
T1 sequence (P30043 1-206 R78A): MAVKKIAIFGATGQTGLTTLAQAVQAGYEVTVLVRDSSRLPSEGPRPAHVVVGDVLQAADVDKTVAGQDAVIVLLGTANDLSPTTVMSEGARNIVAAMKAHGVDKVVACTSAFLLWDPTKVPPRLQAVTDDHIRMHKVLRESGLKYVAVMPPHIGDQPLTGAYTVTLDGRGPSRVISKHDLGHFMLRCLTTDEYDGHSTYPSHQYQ
The assay is described as follows: isothermal titration calorimetry. Put shortly:
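Human BLVRB (R78A mutant) expressed in E. coli BL21/DE3 with a cleavable N-terminal His-tag, Ni-purified under denaturing conditions, refolded by dialysis, tag removed, then gel-filtered. ITC used 100 μM enzyme in the cell, titrated with reduced or oxidized coenzyme (freshly prepared) at 1 mM. Buffer was 50 mM Bis–Tris pH 6.5, 50 mM NaCl, 1 mM DTT, at 20 °C. Runs were done in duplicate.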

Assay [2] addresses T2, BLVRB (biliverdin reductase B) (Homo sapiens, UniProt P30043).
T2 sequence (P30043 1-206): T1 sequence (P30043 1-206 R78A) with A78R
The assay is described as follows: isothermal titration calorimetry.

Assay [3] deals with T2, BLVRB (biliverdin reductase B). The assay is described as follows: NMR titration.

Substitutions are numbered along the chain they refer to.

For orientation: Kd means the constant that tells how readily two partners part at equilibrium. Higher therefore signals weaker binding.

In the case of `NC(=O)c1ccc[n+]([C@@H]2O[C@H](COP(=O)(O)OP(=O)(O)OC[C@H]3O[C@@H](n4cnc5c(N)ncnc54)[C@H](OP(=O)(O)O)[C@@H]3O)[C@@H](O)[C@H]2O)c1` [NADP^+], the values for the dissociation constant Kd in assay [1] and in assay [2] were 2800 ± 200 nM and 400 ± 200 nM, respectively.

In assay [2], `NC(=O)C1=CN([C@@H]2O[C@H](COP(=O)(O)OP(=O)(O)OC[C@H]3O[C@@H](n4cnc5c(N)ncnc54)[C@H](OP(=O)(O)O)[C@@H]3O)[C@@H](O)[C@H]2O)C=CC1` [NADPH] displayed a Kd of 300 ± 200 nM.

With `Cc1cc2nc3c(=O)[nH]c(=O)nc-3n(C[C@H](O)[C@H](O)[C@H](O)COP(=O)(O)OP(=O)(O)OC[C@H]3O[C@@H](n4cnc5c(N)ncnc54)[C@H](O)[C@@H]3O)c2cc1C` [FAD], the Kd in assay [3] worked out at 590000 ± 80000 nM.
